Measured values as given in ChEMBL document CHEMBL2151033, “Synthesis, biological evaluation and molecular modeling of 4,6-diarylpyrimidines and diarylbenzenes as novel non-nucleosides HIV-1 reverse transcriptase inhibitors” (Eur J Med Chem, 2012).

What was measured:
[1] = Selectivity index, ratio of CC50 for human MT4 cells to EC50 for wild type HIV1 3B infected in human MT4 cells; assay type: toxicity, cell-based; conditions: read-out: Ratio CC50/EC50
Summary of the method: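 Selectivity index is CC50 in mock-infected MT-4 cells divided by EC50 against HIV-1 IIIB. Both come from the 5-day MTT assay run in parallel on infected and uninfected cells with serial 5-fold dilutions in triplicate.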

[2] = test system: Human immunodeficiency virus 1; assay: Antiviral activity against wild type HIV1 3B infected in human MT4 cells assessed as inhibition of virus-induced cytopathic effect after 5 days by MTT assay; assay type: functional, organism-based; conditions: Human immunodeficiency virus 1, 3B, MT4, 120 h
Summary of the method: (§1)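 Infected and mock-infected MT-4 cells (6×10^5 cells/mL, exponentially growing, spun 5 min at 220 g and resuspended) were treated with serial 5-fold compound dilutions in triplicate. Virus stock at 100-300 CCID50 was added. After 5 days, viability was read spectrophotometrically by MTT at 540 and 690 nm using the median OD of three wells. EC50 is the concentration giving 50% protection from viral cytopathic effect.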

[3] = Cytotoxicity against human MT4 cells assessed as decrease in cell viability after 5 days by MTT assay; assay type: cell-based
Summary of the method: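 Uninfected, mock-treated MT-4 cells (6×10^5 cells/mL) were exposed to serial 5-fold compound dilutions in triplicate wells, run alongside the infected series. After 5 days, MTT reduction was read at 540 and 690 nm using the median OD of three wells. CC50 is the concentration that reduces OD540 of the mock-infected control by 50%.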

[4] = test system: Human immunodeficiency virus 2; assay: Antiviral activity against HIV2 ROD infected in human MT4 cells assessed as inhibition of virus-induced cytopathic effect after 5 days by MTT assay; assay type: functional, organism-based; conditions: Human immunodeficiency virus 2, ISOLATE ROD, MT4, 120 h; summary of the method: as §1
[5] = test system: Human immunodeficiency virus 1; assay: Antiviral activity against HIV1 RES056 harbouring RT K103N/Y181C mutant infected in human MT4 cells assessed as inhibition of virus-induced cytopathic effect after 5 days by MTT assay; assay type: functional, organism-based; conditions: Human immunodeficiency virus 1, RES056, MT4, 120 h
Summary of the method: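 MT-4 cells (exponentially growing, spun 5 min at 220 g, resuspended at 6×10^5 cells/mL) infected with HIV-1 RES056 (K103N + Y181C) at 100-300 CCID50, with serial 5-fold compound dilutions run in triplicate alongside mock-infected wells. Viability was read by MTT at 540 and 690 nm after 5 days, using the median OD of three wells. EC50 is the concentration giving 50% protection from viral cytopathic effect.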

[6] = test system: Human immunodeficiency virus 1; assay: Ratio of nevirapine EC50 to compound EC50 for wild type HIV1 3B infected in human MT4 cells; assay type: functional
[7] = test system: Human immunodeficiency virus 1; assay: Ratio of delavirdine EC50 to compound EC50 for wild type HIV1 3B infected in human MT4 cells; assay type: functional

Structure (SMILES)	selectivity ratio [1]	EC50 [2] [µM]	CC50 at 120 h [3] [µM]	EC50 [4] [µM]	EC50 [5] [µM]	Ratio EC50 [6]	Ratio EC50 [7]
Cc1cc(C)c(Nc2cc(Oc3c(C)cc(C)cc3C)ncn2)c(C)c1	< 1	> 38.5	38.2	> 38.5	> 38.5		
Cc1cc(C)c(Oc2cc(Nc3ccc(C#N)cc3)ncn2)c(C)c1	870	0.049	42.2	> 42.2	> 42.2	2	11
Cc1cc(C)c(Nc2cc(Oc3c(C)cc(C#N)cc3C)ncn2)c(C)c1	7	5.25	37.5	> 37.5	> 37.5		
Cc1cc(C)c(Nc2cccc(Nc3ccc(C#N)cc3)c2)c(C)c1	≥ 552	0.398	≥ 220	> 220	> 220		1.5
Cc1cc(C)c(Oc2cccc(Nc3ccc(C#N)cc3)c2)c(C)c1	65	0.599	52.6	> 52.6	> 52.6		
Cc1cc(C)c(Nc2cccc(Oc3c(C)cc(C)cc3C)c2)c(C)c1	< 1	> 43.6	43.6	> 43.6			
Cc1cc(C#N)cc(C)c1Oc1cc(Nc2ccc(C#N)cc2)ncn1	≥ 740	0.381	> 292	> 292	> 292		1.5
CC(C)Nc1cccnc1N1CCN(C(=O)c2cc3cc(NS(C)(=O)=O)ccc3[nH]2)CC1 [DELAVIRDINE]	> 8	0.548	> 4.39		> 4.39		
Cc1cc(C#N)cc(C)c1Oc1nc(Nc2ccc(C#N)cc2)nc(N)c1Br [ETRAVIRINE]	12900			> 27.8			
Cc1ccnc2c1NC(=O)c1cccnc1N2C1CC1 [NEVIRAPINE]	> 155	0.097	> 15		≥ 7.6		
Cc1cn([C@H]2C[C@H](N=[N+]=[N-])[C@@H](CO)O2)c(=O)[nH]c1=O [ZIDOVUDINE]	> 12000	0.008	> 93.6		0.006		
